Calls of active or inactive are those of the source. The calls are words filed in the database; no cut-off is given here.

For the assay, the system named is Hepatitis C virus. Nature of the assay: Antiviral activity against HCV infected in human HuH5.2 cells assessed as inhibition of subgenomic RNA replication after 4 days by Steady-Glo luciferase assay. The class given is functional, organism-based. Conditions: Hepacivirus hominis. In outline:
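Huh-5-2 replicon cells seeded at 5000/well in complete DMEM with 250 µg/mL G418, grown 24 h at 37 °C (5% CO2). Medium then replaced by threefold serial dilutions of compound in complete DMEM without G418. After 4 days at 37 °C, medium removed and luciferase activity read by luminescence.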
Turning to `COC(=O)c1nc(SCc2cccc(C(F)(F)F)c2)n(COCCOC(C)=O)n1`, the result was inactive.

Take `NC(=O)c1nc(Sc2cccc(C(F)(F)F)c2)n(COCCO)n1`: the outcome was inactive. Turning to `COC(=O)c1nc(Sc2ccc(OC)cc2)n(COCCOC(C)=O)n1`, the result was inactive. With `COc1cccc(Sc2nc(C(N)=O)nn2COCCO)c1`, the outcome was inactive. In the case of `COC(=O)c1nc(Sc2ccccc2F)n(COCCOC(C)=O)n1` it was “inactive”.

For `NC(=O)c1nc(Sc2ccccc2C(F)(F)F)n(COCCO)n1`, the outcome was inactive. The result for `COC(=O)c1nc(Sc2ccc(Cl)cc2)n(COCCOC(C)=O)n1` reads “inactive”; that for `COC(=O)c1nc(Sc2ccc3ccccc3c2)n(COCCOC(C)=O)n1`, “inactive”; that for `COC(=O)c1nc(Sc2ccccc2C)n(COCCOC(C)=O)n1`, “inactive”. The result for `NC(=O)c1nc(Sc2ccccc2F)n(COCCO)n1` reads “inactive”; that for `COC(=O)c1nc(Sc2ccccc2C(F)(F)F)n(COCCOC(C)=O)n1`, “inactive”; that for `COC(=O)c1nc(Sc2ccc(F)cc2)n(COCCOC(C)=O)n1`, “inactive”. In the case of `NC(=O)c1nc(Sc2ccc(Cl)cc2)n(COCCO)n1` it was “inactive”. As for `NC(=O)c1nc(Sc2ccccc2)n(COCCO)n1`, the outcome was inactive. The result for `CCCSc1nc(C(=O)OC)nn1COCCOC(C)=O` reads “inactive”. In the case of `CC(C)(C)c1ccc(Sc2nc(C(N)=O)nn2COCCO)cc1` it was “inactive”; in that of `COC(=O)c1nc(Sc2ccccc2OC)n(COCCOC(C)=O)n1`, “inactive”.

With `NC(=O)c1nc(Sc2ccc(F)cc2)n(COCCO)n1`, the outcome was inactive. The result for `COC(=O)c1nc(Sc2cccc(OC)c2)n(COCCOC(C)=O)n1` reads “inactive”. Regarding `Cc1cccc(Sc2nc(C(N)=O)nn2COCCO)c1`, the outcome was inactive. In the case of `COc1ccccc1Sc1nc(C(N)=O)nn1COCCO` it was “inactive”; in that of `NC(=O)c1nc(Sc2cccc(F)c2)n(COCCO)n1`, “inactive”. The result for `COC(=O)c1nc(Sc2cccc(F)c2)n(COCCOC(C)=O)n1` reads “inactive”. As to `NC(=O)c1nc(Sc2ccc(C(F)(F)F)cc2)n(COCCO)n1`, the result was inactive. In the case of `NC(=O)c1nc(Sc2ccc3ccccc3c2)n(COCCO)n1`, the result was inactive. The result for `COc1ccc(Sc2nc(C(N)=O)nn2COCCO)cc1` reads “inactive”; that for `COC(=O)c1nc(Sc2cccc(C(F)(F)F)c2)n(COCCOC(C)=O)n1`, “inactive”; that for `COC(=O)c1nc(Sc2ccc(C)cc2)n(COCCOC(C)=O)n1`, “inactive”. The result for `COC(=O)c1nc(Sc2ccccc2)n(COCCOC(C)=O)n1` reads “inactive”; that for `NC(=O)c1nc(SCc2cccc(C(F)(F)F)c2)n(COCCO)n1`, “inactive”.

Regarding `COC(=O)c1nc(Sc2cccc(C)c2)n(COCCOC(C)=O)n1`, the outcome was inactive. Regarding `COC(=O)c1nc(Sc2ccc(C(C)(C)C)cc2)n(COCCOC(C)=O)n1`, the outcome was inactive.

Regarding `Cc1ccccc1Sc1nc(C(N)=O)nn1COCCO`, the outcome was inactive. The result for `Cc1ccc(Sc2nc(C(N)=O)nn2COCCO)cc1` reads “inactive”; that for `COC(=O)c1nc(Sc2ccc(C(F)(F)F)cc2)n(COCCOC(C)=O)n1`, “inactive”.

For the origin of these results see ChEMBL document CHEMBL1158603, “S-aryltriazole acyclonucleosides: synthesis and biological evaluation against hepatitis C virus” (Bioorg Med Chem Lett, 2010).
